# In ChEMBL document CHEMBL1149450, “Synthesis and cytotoxic evaluation of new derivatives of the marine alkaloid variolin B” (2006):
# Assays:
# Assay type in all cases: functional
# K562 = assay: Inhibition of growth against K562 cells after 72 hrs exposure; settings: Homo sapiens, K562, 72 h
# Procedure, shortened: (§1)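 Human tumour cells seeded at 5 × 10^3 per well in RPMI and allowed to attach for 18 h in drug-free medium. Compounds added in DMSO:H2O (3:7) for 72 h of continuous exposure. Cells fixed with cold TCA (60 min, 4 °C), stained with 0.4% SRB in 1% acetic acid (10 min, RT), and bound dye solubilised in Tris. OD read at 490 nm. GI50 calculated from 100 × [(T − T0)/(C − T0)] = 50, using control, test and time-zero ODs.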
# IGROV-1 [1] = assay: Inhibition of growth against IGROV cells after 72 hrs exposure; settings: Homo sapiens, IGROV-1, 72 h; procedure, shortened: as §1
# HeLa [2] = assay: Inhibition of growth against HeLa cells after 72 hrs exposure; settings: Homo sapiens; procedure, shortened: as §1
# LNCaP = assay: Inhibition of growth against LnCAP cells after 72 hrs exposure; settings: Homo sapiens; procedure, shortened: as §1
# A549 = assay: Inhibition of growth against A549 cells after 72 hrs exposure; settings: Homo sapiens, A549, 72 h; procedure, shortened: as §1
# LoVo [3] = assay: Inhibition of growth against LoVo-Dox cells after 72 hrs exposure; settings: Homo sapiens; procedure, shortened: as §1
# IGROV-1 [4] = assay: Inhibition of growth against IGROV-ET cells after 72 hrs exposure; settings: Homo sapiens, IGROV-1, 72 h; procedure, shortened: as §1
# SK-MEL-28 = assay: Inhibition of growth against MEL28 cells after 72 hrs exposure; settings: Homo sapiens, SK-MEL-28, 72 h; procedure, shortened: as §1
# DU-145 = assay: Inhibition of growth against DU145 cells after 72 hrs exposure; settings: Homo sapiens, DU-145, 72 h; procedure, shortened: as §1
# HT-29 = assay: Inhibition of growth against HT29 cells after 72 hrs exposure; settings: Homo sapiens, HT-29, 72 h; procedure, shortened: as §1
# PANC-1 = assay: Inhibition of growth against PANC1 cells after 72 hrs exposure; settings: Homo sapiens, PANC-1, 72 h; procedure, shortened: as §1
# HeLa [5] = assay: Inhibition of growth against HeLa-Apl cells after 72 hrs exposure; settings: Homo sapiens; procedure, shortened: as §1
# LoVo [6] = assay: Inhibition of growth against LoVo cells after 72 hrs exposure; settings: Homo sapiens; procedure, shortened: as §1
# SK-BR-3 = assay: Inhibition of growth against SKBR3 cells after 72 hrs exposure; settings: Homo sapiens, SK-BR-3, 72 h; procedure, shortened: as §1
# HMEC = assay: Inhibition of growth against HMEC1 cells after 72 hrs exposure; settings: Homo sapiens; procedure, shortened: as §1
# SK-OV-3 = assay: Inhibition of growth against SKOV3 cells after 72 hrs exposure; settings: Homo sapiens, SK-OV-3, 72 h; procedure, shortened: as §1
Structure (SMILES),GI50 (K562) [µM],GI50 (IGROV-1 [1]) [µM],GI50 (HeLa [2]) [µM],GI50 (LNCaP) [µM],GI50 (A549) [µM],GI50 (LoVo [3]) [µM],GI50 (IGROV-1 [4]) [µM],GI50 (SK-MEL-28) [µM],GI50 (DU-145) [µM],GI50 (HT-29) [µM],GI50 (PANC-1) [µM],GI50 (HeLa [5]) [µM],GI50 (LoVo [6]) [µM],GI50 (SK-BR-3) [µM],GI50 (HMEC) [µM],GI50 (SK-OV-3) [µM]
Nc1nccc(-c2cc3c(-c4ccnc(N)n4)c4c(O)ccnc4n3c(N)n2)n1,26.9,26.9,26.9,26.9,26.9,26.9,26.9,26.9,26.9,26.9,26.9,26.9,26.9,14.8,–,–
COc1ccnc2c1cc1cc(-c3ccnc(N)n3)nc(NCc3ccccc3)n12,25.2,15.1,–,16,25.2,11,25.2,25.2,25.2,25.2,25.2,–,14.4,25.2,15,25.2
Nc1nccc(-c2c3c(O)ccnc3n3c(N)nccc23)n1 [VARIOLIN B],1.55,1.14,–,0.05,0.98,1.02,1.28,1.2,0.89,2.85,1.68,–,0.8,0.85,0.27,1.21
Nc1nccc(-c2cc3c(-c4ccnc(N)n4)c4c(O)ccnc4n3c(NCc3ccccc3)n2)n1,21.7,21.7,–,21.7,21.7,21.7,9.9,21.7,21.7,21.7,21.7,–,21.7,21.7,21.7,21.7
COc1ccnc2c1c(-c1ccnc(N)n1)c1cc(C(=O)NCCN(C)C)nc(NCc3ccccc3)n12,3.36,2.8,–,2.37,3.38,3.46,2.05,4.42,2.38,3.44,3.97,–,3.62,2.13,0.46,0.72
COc1ccnc2c1c(-c1ccnc(N)n1)c1cc(-c3ccnc(N)n3)nc(NCc3ccccc3)n12,21,21,3.03,18.6,21,21,21,21,21,21,19.9,3.68,21,8.24,–,–
CN(C)Cc1cnc2c(c1O)c(-c1ccnc(N)n1)c1cc(-c3ccnc(N)n3)nc(NCc3ccccc3)n12,4.78,4.03,4.52,9.13,18.7,3.05,3.56,4.12,4.74,18.7,17.7,3.88,13.6,2.79,–,–
Nc1nccc(-c2cc3cc4c(O)ccnc4n3c(N)n2)n1 [7-ISOVARIOLIN B],9.24,27.9,6.14,5.28,34.1,34.1,31.9,3.41,34.1,34.1,21.8,8.86,34.1,31.9,–,–
Nc1nccc(-c2cc3cc4c(O)ccnc4n3c(NCc3ccccc3)n2)n1,26.1,4.46,–,12.9,14.1,6.76,12.9,24.4,26.1,25.1,26.1,–,8.74,13.1,6.31,19
